Experimental data from ChEMBL document CHEMBL3272018, “Synthesis of aziridinylallylaminophosphine oxides and sulfides as potential adjuvant cancer chemotherapeutic agents” (J Med Chem, 1976).
The source made the active and inactive calls. The calls are words filed in the database; no cut-off is given here.

Legend:
[1] = system: Rattus norvegicus; assay: Toxicity in rat allografted with rat Walker 256 cells intramuscularly assessed as change in body weight at 0.3 mg/kg, qd administered for 5 days; type: organism-based; parameters: dose 0.3 mg/kg, route intramuscular; details: in vivo, im, 120 h
Procedure, shortened: (§1)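 Walker 256 carcinoma solid-tumour system in rats (parent line, or the line resistant to cytoxan). Dosing was one injection per day for 5 days. Toxicity was taken as the average net body-weight change of the treated group minus the average net weight change of the untreated tumour-bearing controls, in grams.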

[2] = system: W256; assay: Antitumor activity against rat Walker 256 cells intramuscularly allografted in rat assessed as survival rate at 0.3 mg/kg, qd administered for 5 days; type: functional, organism-based; parameters: dose 0.3 mg/kg
Procedure, shortened: (§2)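 Rats bearing Walker 256 carcinoma as a solid tumor; lines 1-8 use a cytoxan-resistant Walker 256 subline. Dosed once daily for 5 days. Treated (T) and untreated control (C) groups are compared, and the response is given as T/C percentage, reflecting increase in survival time. Host weight change is the average weight change of the test group minus that of the controls, in grams.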

[3] = system: W256; assay: Antitumor activity against rat Walker 256 cells intramuscularly allografted in rat assessed as tumor growth at 0.3 mg/kg, qd administered for 5 days (reference value: 9.2 g); type: functional; details: route intramuscular
Procedure, shortened: (§3)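 Dosed once daily for 5 days. Response is tumor progression in treated (T) versus untreated control (C) animals, expressed as T/C percentage. Host weight change is reported as the average net weight change of the test group minus that of the controls, in grams.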

[4] = Toxicity in rat allografted with rat Walker 256 cells intramuscularly; type: organism-based
[5] = system: Musca domestica; assay: Toxicity in male house fly assessed as lowest dose required to cause complete sterility administered in sugar; type: organism-based; details: in vivo, po
[6] = system: Musca domestica; assay: Toxicity in male house fly assessed as lowest dose required to cause complete sterility administered in food; type: organism-based; details: in vivo, po
[7] = system: Rattus norvegicus; assay: Toxicity in rat allografted with rat Walker 256 cells intramuscularly assessed as change in body weight at 3 mg/kg, qd administered for 5 days; type: organism-based; parameters: dose 3 mg/kg, route intramuscular; details: in vivo, im, 120 h; procedure, shortened: as §1
[8] = system: W256; assay: Antitumor activity against rat Walker 256 cells intramuscularly allografted in rat assessed as survival rate at 3 mg/kg, qd administered for 5 days; type: functional, organism-based; parameters: dose 3 mg/kg; procedure, shortened: as §2
[9] = system: W256; assay: Antitumor activity against rat Walker 256 cells intramuscularly allografted in rat assessed as tumor growth inhibition at 3 mg/kg, qd administered for 5 days relative to control; type: functional; details: W256, im, 120 h, route intramuscular, read-out: TGI
Procedure, shortened: (§4)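 Walker 256 carcinoma grown as a solid tumour in rats, with one injection daily for 5 days. Response is given as T/C %, the treated-group measure over the untreated-control tumour measure; a smaller value means more activity. Host toxicity is the mean net weight change of treated minus control animals, in grams.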

[10] = system: W256; assay: Antitumor activity against rat Walker 256 cells intramuscularly allografted in rat assessed as tumor growth inhibition; type: functional; details: W256, im; procedure, shortened: as §3
[11] = Therapeutic index, ratio of LD50 for rat allografted with rat Walker 256 cells to ED10 for antitumor activity against rat Walker 256 cells intramuscularly allografted in rat; type: cell-based; details: read-out: TI
Procedure, shortened: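 Therapeutic index is LD50/ED10 in the Walker 256 solid tumour system. ED10 is the dose giving a 10% tumour weight reduction, with values extrapolated from dose-response data.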

[12] = Antitumor activity against rat Lewis-Lymphoma 8 cells allografted in Lewis-Wistar rat assessed as tumor regression at 20 mg/kg, ip administered for 2 weeks measured for 9 to 10 months relative to control; type: functional; details: route intraperitoneal
[13] = system: Rattus norvegicus; assay: Toxicity in rat allografted with rat Walker 256 cells intramuscularly assessed as change in body weight at 6.25 mg/kg, qd administered for 5 days; type: organism-based; parameters: dose 6.25 mg/kg, route intramuscular; details: in vivo, im, 120 h; procedure, shortened: as §1
[14] = system: Rattus norvegicus; assay: Toxicity in rat allografted with rat Walker 256 cells intramuscularly assessed as change in body weight at 3.12 mg/kg, qd administered for 5 days; type: organism-based; parameters: dose 3.12 mg/kg, route intramuscular; details: in vivo, im, 120 h; procedure, shortened: as §1
[15] = system: Rattus norvegicus; assay: Toxicity in rat allografted with rat Walker 256 cells intramuscularly assessed as change in body weight at 1.56 mg/kg, qd administered for 5 days; type: organism-based; parameters: dose 1.56 mg/kg, route intramuscular; details: in vivo, im, 120 h; procedure, shortened: as §1
[16] = system: Rattus norvegicus; assay: Toxicity in rat allografted with rat Walker 256 cells intramuscularly assessed as change in body weight at 0.78 mg/kg, qd administered for 5 days; type: organism-based; parameters: dose 0.78 mg/kg, route intramuscular; details: in vivo, im, 120 h; procedure, shortened: as §1
[17] = system: W256; assay: Antitumor activity against rat Walker 256 cells intramuscularly allografted in rat assessed as tumor growth inhibition at 6.25 mg/kg, qd administered for 5 days relative to control; type: functional; details: W256, im, 120 h, route intramuscular, read-out: TGI; procedure, shortened: as §4
[18] = system: W256; assay: Antitumor activity against rat Walker 256 cells intramuscularly allografted in rat assessed as tumor growth inhibition at 3.12 mg/kg, qd administered for 5 days relative to control; type: functional; details: W256, im, 120 h, route intramuscular, read-out: TGI; procedure, shortened: as §4
[19] = system: W256; assay: Antitumor activity against rat Walker 256 cells intramuscularly allografted in rat assessed as tumor growth inhibition at 1.56 mg/kg, qd administered for 5 days relative to control; type: functional; details: W256, im, 120 h, route intramuscular, read-out: TGI; procedure, shortened: as §3
[20] = system: W256; assay: Antitumor activity against rat Walker 256 cells intramuscularly allografted in rat assessed as survival rate at 6.25 mg/kg, qd administered for 5 days; type: functional, organism-based; parameters: dose 6.25 mg/kg; procedure, shortened: as §2
[21] = system: W256; assay: Antitumor activity against rat Walker 256 cells intramuscularly allografted in rat assessed as survival rate at 3.12 mg/kg, qd administered for 5 days; type: functional, organism-based; parameters: dose 3.12 mg/kg; procedure, shortened: as §2
[22] = system: W256; assay: Antitumor activity against rat Walker 256 cells intramuscularly allografted in rat assessed as survival rate at 1.56 mg/kg, qd administered for 5 days; type: functional, organism-based; parameters: dose 1.56 mg/kg; procedure, shortened: as §2
[23] = system: W256; assay: Antitumor activity against rat Walker 256 cells intramuscularly allografted in rat assessed as survival rate at 0.78 mg/kg, qd administered for 5 days; type: functional, organism-based; parameters: dose 0.78 mg/kg; procedure, shortened: as §2
[24] = system: L1210; assay: In vivo antitumor activity against mouse L1210 cells in prognostic scoring system assessed as survival rate at 5 mg/kg, qd administered for 9 days; type: functional, organism-based; parameters: dose 5 mg/kg
Procedure, shortened: (§5)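 L1210 leukaemia in mice, run as an ascites tumour system. Injections were once daily for 9 or 15 days, or as a single dose. Response is the increase in survival time, given as T/C %, treated over untreated controls; a larger value means more activity. Weight change is the treated-group mean minus the control-group mean, in grams.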

[25] = system: L1210; assay: In vivo antitumor activity against mouse L1210 cells in prognostic scoring system assessed as survival rate at 3 mg/kg, qd administered for 9 days; type: functional, organism-based; parameters: dose 3 mg/kg; procedure, shortened: as §5
[26] = system: L1210; assay: In vivo antitumor activity against mouse L1210 cells in prognostic scoring system assessed as survival rate at 1.8 mg/kg, qd administered for 9 days; type: functional, organism-based; parameters: dose 1.8 mg/kg; procedure, shortened: as §5
[27] = system: L1210; assay: In vivo antitumor activity against mouse L1210 cells in prognostic scoring system assessed as survival rate at 1 mg/kg, qd administered for 9 days; type: functional, organism-based; parameters: dose 1 mg/kg; procedure, shortened: as §5
[28] = system: W256; assay: Antitumor activity against rat Walker 256 cells intramuscularly allografted in rat assessed as tumor growth inhibition at 0.78 mg/kg, qd administered for 5 days relative to control; type: functional; details: W256, im, 120 h, route intramuscular, read-out: TGI; procedure, shortened: as §3
[29] = system: L1210; assay: In vivo antitumor activity against mouse L1210 cells in prognostic scoring system assessed as tumor growth inhibition at 3 mg/kg, qd administered for 9 days relative to control; type: functional; details: L1210, 216 h, read-out: TGI

With `C=CCN(CC=C)P(=S)(N1CC1)N1CC1` the Activity [1] was 0 g, the Activity [2] was “Active” and the Activity [3] was 9.5 g. For the same compound, the LD50 [4] was 2 mg/kg, the Activity [5] was 0.05% and the Activity [6] was 0.05%.

In the case of `C=CCN(CC=C)P(=S)(N1CC1C)N1CC1C` (configuration not stated), the Activity [7] is reported as -7 g, the Activity [8] is reported as “Active” and the inhibition in vivo at 3 mg/kg [9] is reported as 14%. The LD50 [4] was 7 mg/kg, the ED10 [10] was 0.7 mg/kg and the selectivity ratio [11] was 10. It also gave an Activity [5] of 1% and an Activity [6] of 1%.

For `C=CCN(CC=C)C(CN1CC1)C(N)=O` (configuration not stated), the Activity [12] was 100%.

Work on `C=CCN(CC=C)P(=O)(N1CC1C)N1CC1C` (configuration not stated) yielded an Activity [13] of -28 g, an Activity [14] of -15 g and an Activity [15] of -22 g. It also gave an Activity [16] of -8 g, an inhibition in vivo at 6.25 mg/kg [17] of 3% and an inhibition in vivo at 3.12 mg/kg [18] of 0%. The inhibition in vivo at 1.56 mg/kg [19] was 5%, the Activity [20] was “Active” and the Activity [21] was “Active”. For the same compound, the Activity [22] was “Active”, the Activity [23] was “Active” and the Activity [24] was “Active”. For the same compound, the Activity [25] was “Active”, the Activity [26] was “Active” and the Activity [27] was “Active”. It also gave an inhibition in vivo at 0.78 mg/kg [28] of 24%, an inhibition in vivo at 3 mg/kg [29] of 172% and an LD50 [4] of 22 mg/kg. It also gave an ED10 [10] of 3.5 mg/kg, a selectivity ratio [11] of 9 and an Activity [5] of 0.5%. It also gave an Activity [6] of 0.25%.
